Screening results (PubChem BioAssay)
The sample as a whole holds a higher share of hits than the screen did.
IDH1 R132H inh – inhibitors of IDH1 R132H reductase, primary screen, biochemical, plate reader, single point; Isocitrate dehydrogenase [NADP] cytoplasmic (Homo sapiens), O75874; diaphorase/resazurin fluorescence, 60 min; inhibition, % at 10 µM; 70,000 tested, 0.18% active; in the data active = inhibition above about 34%; inconclusive = no clear call, values can overlap the other calls; inactive = below about 11%
Target sequence (O75874 whole entry R132H): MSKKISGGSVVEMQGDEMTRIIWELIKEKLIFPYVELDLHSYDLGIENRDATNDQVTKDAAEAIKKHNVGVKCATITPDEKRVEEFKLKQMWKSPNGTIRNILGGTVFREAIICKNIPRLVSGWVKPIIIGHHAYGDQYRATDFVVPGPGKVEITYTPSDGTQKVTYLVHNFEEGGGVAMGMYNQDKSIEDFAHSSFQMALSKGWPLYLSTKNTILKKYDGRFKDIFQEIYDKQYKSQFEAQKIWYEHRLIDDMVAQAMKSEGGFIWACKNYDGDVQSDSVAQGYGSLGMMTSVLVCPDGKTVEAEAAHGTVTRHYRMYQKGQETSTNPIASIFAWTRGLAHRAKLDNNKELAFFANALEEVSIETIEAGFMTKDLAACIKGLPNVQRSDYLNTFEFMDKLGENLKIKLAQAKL
T cruzi growth-1 – T. cruzi intracellular proliferation inhibitors, primary screen, cell-based, beta-gal Tulahuen parasites, NIH3T3 host, luminescence | T. cruzi beta-gal in NIH3T3, GalScreen luminescence, 90 h | inhibition, % at 8.34 µM | 77,000 tested, 5.9% active | AID 624255, 2012;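 active = mean inhibition above about 93%, with at least 55% of replicates each passing it, limit read from the data, passing the limit was not always enough; inconclusive = only one of those two conditions holds; inactive = neither condition holds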
KDM4C inh – inhibitors of GASC-1 (KDM4C) histone demethylase, primary screen, biochemical, single concentration HTS. GST-KDM4C 2-372, H3K9me3 peptide, LANCE TR-FRET. inhibition, % at 12.5 µM. 96,000 tested, 0.15% active. AID 720574, 2013;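 active = mean replicate inhibition above about 25%, with at least 55% of replicates also reaching it, limit read from the data, passing the limit was not always enough; inconclusive = only one of those two conditions met; inactive = neither condition met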
Target sequence (Q9H3R0 2-372 limits assumed): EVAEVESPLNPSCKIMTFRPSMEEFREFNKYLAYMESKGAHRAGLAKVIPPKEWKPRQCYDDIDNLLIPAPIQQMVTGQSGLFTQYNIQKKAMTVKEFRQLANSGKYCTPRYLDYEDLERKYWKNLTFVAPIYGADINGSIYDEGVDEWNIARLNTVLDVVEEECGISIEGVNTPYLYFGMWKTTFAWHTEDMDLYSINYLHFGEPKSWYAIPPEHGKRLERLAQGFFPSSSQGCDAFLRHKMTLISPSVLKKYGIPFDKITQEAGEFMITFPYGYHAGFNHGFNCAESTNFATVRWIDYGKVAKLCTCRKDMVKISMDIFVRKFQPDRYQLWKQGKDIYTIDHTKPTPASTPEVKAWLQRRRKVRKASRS
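Material: N-terminal GST-fused human GASC-1 (KDM4C) fragment, residues 2-372. Input: 10 nM enzyme. Incubation: enzyme reaction 30 min, then detection 60 min, both room temperature. Doses: one test concentration per compound. Read-out basis: inhibition from TR-FRET ratio decrease. Detection: LANCE TR-FRET, excitation 340 nm, emissions 618 and 671 nm.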
T cruzi growth-2 – T. cruzi intracellular proliferation inhibitors, confirmation, cell-based, NIH3T3 host, beta-gal parasite, luminescence, cherry-pick; 5,600 tested, 72% active; inhibition, % at 8.35 µM; AID 651739, 2012; shares compounds with T cruzi growth-1; T. cruzi beta-gal in NIH3T3, GalScreen luminescence, 90 h;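 active = mean replicate inhibition above about 95% and at least 55% of replicates individually reaching it, limit read from the data; inconclusive = only one of the two criteria is met; inactive = neither criterion is met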
T cruzi growth-3 – inhibitors of intracellular T. cruzi replication, confirmation, NIH3T3 host cells, beta-gal parasites, cherry-pick, set 2; T. cruzi beta-gal in NIH3T3, GalScreen luminescence, 90 h; 5,600 tested, 21% active; shares compounds with T cruzi growth-1; inhibition, % at 2.09 µM;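 active = mean inhibition above about 95%, with at least 55% of replicates also reaching it, limit read from the data; inconclusive = meets just one of the two conditions; inactive = meets neither condition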
3T3 cytotox – cytotoxicity in mouse NIH/3T3 fibroblasts, confirmation, cytotoxicity control for T. cruzi proliferation inhibitor project, cell-based, cherry-pick, single point; shares compounds with T cruzi growth-1; NIH/3T3 viability, CellTiter-Glo ATP luminescence, 90 h; cytotoxicity (signal decrease), % at 8.35 µM; 5,600 tested, 14% active; AID 651742, 2012;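 active = mean signal decrease across replicates above about 35% based on untreated-well scatter, with enough replicates individually passing, limit read from the data; inconclusive = no rule stated though some were filed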
NIH3T3 tox 2 – NIH/3T3 fibroblast cytotoxicity, confirmation, cytotoxicity control, cell-based, cherry-pick, single point, set 2; NIH/3T3 viability, CellTiter-Glo ATP luminescence, 90 h; shares compounds with T cruzi growth-1; inhibition, % at 24.9 µM; 5,600 tested, 56% active;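 active = mean loss of cell viability signal at or above a set limit, and enough replicates individually reaching it; inconclusive = meets only the mean limit or only the replicate share; inactive = meets neither condition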
Large screens that a line does not name were inactive (follow-up assays come after a bar, where shown).

CN1c2ccc(-c3cccc(C#N)c3)cc2[C@H]2[C@H](CCN2C(=O)CN2CCOCC2)[C@@H]1CO	none (no result: IDH1 R132H inh)
C[C@@H]1CN([C@H](C)CO)C(=O)c2cc(C#CC3CC3)cnc2O[C@@H]1CN(C)C(=O)Nc1ccccc1	T cruzi growth-1 107 | T cruzi growth-2 inactive | T cruzi growth-3 inactive | 3T3 cytotox inactive | NIH3T3 tox 2 inactive
C[C@@H]1CN([C@H](C)CO)C(=O)c2cc(NC(=O)Nc3ccc4c(c3)OCO4)ccc2O[C@@H](C)CCCCO[C@@H]1CN(C)C(=O)C1CCCCC1	none
C[C@@H]1CN([C@H](C)CO)S(=O)(=O)c2ccc(-c3cccc(F)c3)cc2O[C@H]1CN(C)C(=O)Nc1cc(F)ccc1F	T cruzi growth-1 115 | T cruzi growth-2 96 | T cruzi growth-3 inactive | 3T3 cytotox 64 | NIH3T3 tox 2 81
COc1cccc(-c2ccc3c(c2)O[C@H](CN(C)C(=O)C2CCCCC2)[C@@H](C)CN([C@@H](C)CO)S3(=O)=O)c1	T cruzi growth-1 97.1 (no result: IDH1 R132H inh) | T cruzi growth-2 110.7 | T cruzi growth-3 inactive | 3T3 cytotox inactive | NIH3T3 tox 2 76.4
Cn1c(SCC(N)=O)nnc1-c1cccc(Cl)c1	none (no result: T cruzi growth-1, KDM4C inh)
COc1cccc(NC(=O)C(C)N(c2ccc(Cl)cc2)S(C)(=O)=O)c1 (stereo not given)	none (no result: T cruzi growth-1, KDM4C inh)
Cc1sc(NC(=O)CCn2cnc3ccccc3c2=O)c(C#N)c1C	none (no result: T cruzi growth-1, KDM4C inh)
C[C@@H]1CN([C@@H](C)CO)S(=O)(=O)c2ccc(C#Cc3ccccc3)cc2O[C@@H]1CN(C)S(C)(=O)=O	none
COCC(=O)N1CC[C@@H]2[C@@H](CO)N(C)c3ccc(-c4cccc(F)c4)cc3[C@@H]21	T cruzi growth-1 inconclusive (no result: IDH1 R132H inh) | T cruzi growth-2 106 | T cruzi growth-3 inactive | 3T3 cytotox inactive | NIH3T3 tox 2 inactive
CCCN(C)C[C@H]1OCCCC[C@@H](C)Oc2ccc(NC(=O)Nc3ccc(F)cc3)cc2C(=O)N([C@H](C)CO)C[C@@H]1C	T cruzi growth-1 99.8 (no result: IDH1 R132H inh) | T cruzi growth-2 101.4 | T cruzi growth-3 inactive | 3T3 cytotox inactive | NIH3T3 tox 2 inactive
O=S(=O)(c1ccc(F)cc1)N1CCCCN2[C@@H](CO)[C@H](c3ccc(C#CC4CC4)cc3)[C@@H]2C1	T cruzi growth-1 inconclusive (no result: IDH1 R132H inh) | T cruzi growth-2 109 | T cruzi growth-3 inactive | 3T3 cytotox 44 | NIH3T3 tox 2 103
C[C@@H]1CN([C@H](C)CO)C(=O)Cc2cc(NC(=O)C3CCCCC3)ccc2O[C@@H]1CN(C)Cc1ccc(-c2ccccc2)cc1	none
COc1ccc(S(=O)(=O)N(C)C[C@@H]2Oc3c(NC(=O)NC4CCCCC4)cccc3C(=O)N([C@@H](C)CO)C[C@H]2C)cc1	none (no result: T cruzi growth-1, KDM4C inh)
C=CC(C)(O)CC/C=C(\C)C(=O)OC1C2OC2(C)C2C(OC3OC(COC4OC(CO)C(O)C(O)C4O)C(O)C(O)C3O)OC=CC12O (stereo not given)	none (no result: T cruzi growth-1, KDM4C inh)
COC(=O)c1ccccc1NC(=O)CC1Sc2ccc(C(F)(F)F)cc2NC1=O (stereo not given)	none (no result: T cruzi growth-1, KDM4C inh)
COc1cc(Cl)c(C)cc1NC(=O)CN(C)S(=O)(=O)c1ccccc1	none (no result: T cruzi growth-1, KDM4C inh)
COc1ccc(C)cc1N(CC(=O)Nc1c(C)cc(C)cc1C)S(C)(=O)=O	none (no result: T cruzi growth-1, KDM4C inh)
Cc1ccc(S(=O)(=O)Nc2ccc3c(c2)C(=O)N([C@H](C)CO)C[C@H](C)[C@H](CN(C)CC2CCCCC2)OCCCC[C@H](C)O3)cc1	T cruzi growth-1 inconclusive | T cruzi growth-2 100 | T cruzi growth-3 inactive | 3T3 cytotox inactive | NIH3T3 tox 2 102
CCCC#Cc1ccc2c(c1)O[C@@H](CN(C)Cc1cccnc1)[C@@H](C)CN([C@@H](C)CO)S2(=O)=O	IDH1 R132H inh 53, T cruzi growth-1 96 | T cruzi growth-2 99 | T cruzi growth-3 inactive | 3T3 cytotox inactive | NIH3T3 tox 2 inactive
N#CCCN(Cc1ccco1)C(=S)Nc1ccccc1	none (no result: T cruzi growth-1, KDM4C inh)
Cc1ccc2c(c1)c1c(n2CC(O)CN2CCOCC2)C(=O)CCC1 (stereo not given)	none (no result: T cruzi growth-1, KDM4C inh)
COc1cccc(C#Cc2ccc3c(c2)O[C@@H](CN(C)S(=O)(=O)c2ccccc2F)[C@@H](C)CN([C@H](C)CO)S3(=O)=O)c1	T cruzi growth-1 101 | T cruzi growth-2 106 | T cruzi growth-3 inactive | 3T3 cytotox inactive | NIH3T3 tox 2 inconclusive
C/C=C/c1ccc([C@@H]2[C@@H](CN(CC)C(=O)CC)N(C(C)=O)[C@H]2CO)cc1	none (no result: IDH1 R132H inh)
C[C@H](CO)N1C[C@H](C)[C@@H](CN(C)Cc2ccc(Cl)c(Cl)c2)Oc2ccc(NC(=O)C3CC3)cc2CC1=O	T cruzi growth-1 115.2 | T cruzi growth-2 104.9 | T cruzi growth-3 inactive | 3T3 cytotox inactive | NIH3T3 tox 2 inactive
OC[C@@H]1[C@H](c2ccc(-c3cccc(F)c3)cc2)[C@@H]2CN(Cc3cncnc3)CCCCN12	T cruzi growth-1 123 (no result: IDH1 R132H inh) | T cruzi growth-2 102 | T cruzi growth-3 inactive | 3T3 cytotox inactive | NIH3T3 tox 2 inactive
C[C@H](CO)N1C[C@H](C)[C@@H](CN(C)S(=O)(=O)c2ccccc2)OCCCC[C@H](C)Oc2ccc(NC(=O)Cc3ccccc3)cc2C1=O	none (no result: IDH1 R132H inh, T cruzi growth-1)
C[C@@H]1CN([C@H](C)CO)S(=O)(=O)c2ccc(C3=CCCCC3)cc2O[C@@H]1CN(C)C(=O)c1ccc(F)cc1	T cruzi growth-1 113.2 (no result: IDH1 R132H inh) | T cruzi growth-2 107.4 | T cruzi growth-3 inactive | 3T3 cytotox inactive | NIH3T3 tox 2 100.8
CN(C)C(=O)c1ccc(-c2ccc([C@@H]3[C@@H](CO)N(C(=O)C4CCCCC4)[C@H]3C#N)cc2)cc1	none (no result: IDH1 R132H inh)
O=C(CCCCCCC(=O)Nc1ccccc1O)N/N=C/c1ccccn1	none (no result: T cruzi growth-1, KDM4C inh)
C[C@H]1CCCCO[C@H](CN(C)S(=O)(=O)c2ccc(F)cc2)[C@@H](C)CN([C@@H](C)CO)C(=O)c2cc(NC(=O)Nc3ccc(F)cc3)ccc2O1	T cruzi growth-1 107 (no result: IDH1 R132H inh) | T cruzi growth-2 105 | T cruzi growth-3 108 | 3T3 cytotox inactive | NIH3T3 tox 2 inactive
COC(=O)c1sc2nc(-c3ccccc3)nc(Nc3nc(C)cc(C)n3)c2c1C	none (no result: T cruzi growth-1, KDM4C inh)
CN(CCO)c1ccc(/C=N/NC(=O)c2ccccn2)cc1	none (no result: T cruzi growth-1, KDM4C inh)
